Calls of active or inactive are those of the source. No cut-off for these calls is given here.
Tests used:
KB [1] = assay: Cytotoxicity against human KB cells at 1 mM after 96 hrs by CellTitre-Blue fluorescence assay; assay type: functional; settings: read-out: GI
In short: (§1)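 KB cells were exposed for 96 h at 37 °C to metformin (0–10 mM) or AICA (0–2 mM) in FF-RPMI/DFBS with 2 nM LCV. Growth was read by CellTiter-Blue fluorescence relative to drug-free cells.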

[2] = target: Bifunctional purine biosynthesis protein ATIC (Homo sapiens) (UniProt P31939); assay: Inhibition of AICARFTase in human KB cells assessed as phosphorylated AMPK at 1 mM after 48 hrs by Western blot analysis; assay type: cell-based
Sequence of Bifunctional purine biosynthesis protein ATIC (Homo sapiens) (P31939 whole entry, looked up): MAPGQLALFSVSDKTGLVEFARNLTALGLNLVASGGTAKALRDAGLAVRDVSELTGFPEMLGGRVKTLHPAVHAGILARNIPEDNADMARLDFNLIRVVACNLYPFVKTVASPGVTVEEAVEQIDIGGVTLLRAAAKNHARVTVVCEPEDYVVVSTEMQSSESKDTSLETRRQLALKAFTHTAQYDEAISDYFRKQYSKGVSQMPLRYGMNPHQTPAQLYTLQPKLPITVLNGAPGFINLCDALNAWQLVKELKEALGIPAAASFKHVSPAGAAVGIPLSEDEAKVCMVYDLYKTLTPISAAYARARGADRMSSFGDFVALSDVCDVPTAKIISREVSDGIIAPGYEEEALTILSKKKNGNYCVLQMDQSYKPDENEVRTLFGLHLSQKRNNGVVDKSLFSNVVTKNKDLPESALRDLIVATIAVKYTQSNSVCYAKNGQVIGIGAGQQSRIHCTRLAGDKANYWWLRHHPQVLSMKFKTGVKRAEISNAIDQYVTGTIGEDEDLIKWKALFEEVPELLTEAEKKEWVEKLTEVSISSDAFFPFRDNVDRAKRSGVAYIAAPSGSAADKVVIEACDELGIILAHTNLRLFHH
In short: (§2)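 KB cells were treated for 48 h with 10 μM thymidine, or with AMPK activators (metformin 10 mM, AICA 1 mM, AICAR 1 mM) against a water/DMSO vehicle. Cells were sonicated in 10 mM Tris-HCl pH 7.0 with protease/phosphatase inhibitors. 90 μg protein was run on 4–20% SDS gels and blotted for phospho-AMPK, total AMPK and β-actin, with infrared detection.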

[3] = Cytotoxicity against chinese hamster R2(VC) cells after 96 hrs by CellTitre-Blue fluorescence assay; assay type: functional, cell-based; settings: Cricetulus griseus
In short: (§3)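 CHO sublines were grown in FF-RPMI/DFBS; transfectants were maintained with G418. Cells were exposed to antifolate (0–1 μM) for 96 h at 37 °C with 2 nM LCV (RT16) or 25 nM LCV (R2/PCFT4). PC43-10 cells were grown in standard RPMI1640/DFBS instead. FRα specificity was tested by adding 200 nM folic acid. Viable cells were read by CellTiter-Blue fluorescence (ex 560/em 590), and IC50 was taken from dose–response curves; means of 3–10 experiments.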

[4] = Cytotoxicity against chinese hamster PC43-10 cells expressing human RFC after 96 hrs by CellTitre-Blue fluorescence assay; assay type: functional, cell-based; settings: Cricetulus griseus, PC43-10, 96 h; in short: as §3
R2 [5] = assay: Cytotoxicity against chinese hamster R2 cells after 96 hrs by CellTitre-Blue fluorescence assay; settings: Cricetulus griseus, R2, 96 h
R2 [6] = assay: Cytotoxicity against chinese hamster R2 cells expressing human PCFT4 after 96 hrs by CellTitre-Blue fluorescence assay; assay type: functional, cell-based, Cricetulus griseus; settings: R2, 96 h
KB [7] = assay: Cytotoxicity against human KB cells expressing human RFC/FRalpha/PCFT after 96 hrs by CellTitre-Blue fluorescence assay in presence of AICA; assay type: functional, cell-based
In short: (§4)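 KB cells were grown in FF-RPMI with DFBS and 2 nM LCV, exposed to antifolate (0–1 μM) for 96 h at 37 °C, and read by CellTiter-Blue fluorescence. IC50 was taken from dose–response curves relative to untreated cells. Protection arms added adenosine 60 μM, thymidine 10 μM, AICA 320 μM, or folic acid 200 nM. Means of 3–10 experiments.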

KB [8] = assay: Cytotoxicity against human KB cells expressing human RFC/FRalpha/PCFT after 96 hrs by CellTitre-Blue fluorescence assay in presence of adenosine; assay type: functional, cell-based; in short: as §4
KB [9] = assay: Cytotoxicity against human KB cells expressing human RFC/FRalpha/PCFT after 96 hrs by CellTitre-Blue fluorescence assay in presence of thymidine; assay type: functional, cell-based; in short: as §4
[10] = Cytotoxicity against chinese hamster RT16 cells expressing human FRalpha after 96 hrs by CellTitre-Blue fluorescence assay in presence of folic acid; assay type: functional, cell-based; settings: Cricetulus griseus, RT16, 96 h; in short: as §3
KB [11] = assay: Cytotoxicity against human KB cells at 10 mM after 96 hrs by CellTitre-Blue fluorescence assay; assay type: functional; settings: read-out: GI; in short: as §1
[12] = target: Bifunctional purine biosynthesis protein ATIC (Homo sapiens) (UniProt P31939); assay: Inhibition of AICARFTase in human KB cells assessed as phosphorylated AMPK at 10 mM after 48 hrs by Western blot analysis; assay type: cell-based; in short: as §2

## NC(=O)c1[nH]cnc1N
KB [1]
  inhibition of growth at 1000 µM: 20%
[2]
  inhibition: inactive

## Nc1nc2[nH]c(CCCc3ccc(C(=O)N[C@@H](CCC(=O)O)C(=O)O)cc3)cc2c(=O)[nH]1
[3]
  IC50: > 1 µM
[4]
  IC50: 0.649 µM
R2 [5]
  IC50: > 1 µM

## Nc1nc2[nH]c(CCCCCc3ccc(C(=O)N[C@@H](CCC(=O)O)C(=O)O)cc3)cc2c(=O)[nH]1
[3]
  IC50: > 1 µM
R2 [6]
  IC50: > 1 µM

## Nc1nc2[nH]cc(CCCc3ccc(C(=O)N[C@@H](CCC(=O)O)C(=O)O)cc3)c2c(=O)[nH]1
KB [7]
  Activity: Active
KB [8]
  Activity: inactive
KB [9]
  Activity: Active
[3]
  IC50: > 1 µM
[10]
  IC50: > 1 µM
R2 [5]
  IC50: > 1 µM

## Nc1nc2[nH]cc(CCCCCc3ccc(C(=O)N[C@@H](CCC(=O)O)C(=O)O)cc3)c2c(=O)[nH]1
KB [7]
  Activity: inactive
KB [8]
  Activity: inactive
KB [9]
  Activity: Active
[3]
  IC50: > 1 µM
R2 [6]
  IC50: > 1 µM
[10]
  IC50: > 1 µM
R2 [5]
  IC50: > 1 µM

## CN(C)C(=N)NC(=N)N [METFORMIN]
KB [11]
  inhibition of growth at 10000 µM: 32%
[12]
  inhibition: inactive

## Nc1nc2[nH]cc(CCCCCCc3ccc(C(=O)N[C@@H](CCC(=O)O)C(=O)O)cc3)c2c(=O)[nH]1
[3]
  IC50: > 1 µM
R2 [6]
  IC50: > 1 µM
[10]
  IC50: > 1 µM
R2 [5]
  IC50: > 1 µM

— ChEMBL document CHEMBL3102834, “Discovery of 5-substituted pyrrolo[2,3-d]pyrimidine antifolates as dual-acting inhibitors of glycinamide ribonucleotide formyltransferase and 5-aminoimidazole-4-carboxamide ribonucleotide formyltransferase in de novo purine nucleotide biosynthesis: implications of inhibiting …” (J Med Chem, 2013)
